Results from different studies.
Protocols differ between the studies behind these lines.
BCHE: Cholinesterase (BCHE, Homo sapiens, UniProt P06276)
Oprk1: Kappa-type opioid receptor (Oprk1, Mus musculus, UniProt P33534)

SMILES | target | observed | action | method | measurement | value
CSCC[C@H](NC(=O)[C@H](CCCNC(=N)N)NC(=O)[C@H](Cc1ccc(O)cc1)NC(=O)[C@@H]1CCCN1C(=O)CNC(=O)[C@H](CCC(=O)O)NC(=O)[C@H](Cc1c[nH]cn1)NC(=O)[C@H](CCCCN)NC(=O)[C@H](CCCCN)NC(=O)[C@H](CCC(=O)O)NC(=O)[C@H](C)N)C(=O)N[C@@H](CCC(=O)O)C(=O)N[C@@H](Cc1c[nH]cn1)C(=O)N[C@@H](Cc1ccccc1)C(=O)N[C@@H](CCCNC(=N)N)C(=O)N[C@@H](Cc1c[nH]c2ccccc12)C(=O)NCC(=O)N[C@@H](CO)C(=O)N1CCC[C@H]1C(=O)N1CCC[C@H]1C(=O)N[C@@H](CCCCN)C(=O)N[C@@H](CC(=O)O)C(=O)O | Melanocortin receptor 4 (MC4R, Homo sapiens, UniProt P32245) | reporter gene | agonist | luciferase | EC50 | 1.46 nM
CC(C)c1cc2c(c(O)c1O)[C@@]13CCCC(C)(C)[C@@H]1[C@@H](O)[C@@H]2OC3=O | BCHE | enzyme activity | inhibitor | – | IC50 | 1.41 nM
COc1cc2c(cc1OC)CN(CCc1ccc(NC(=O)c3cccc4c(=O)c5cccc(OC)c5[nH]c34)cc1)CC2 | Muscarinic acetylcholine receptor M5 (CHRM5, Homo sapiens, UniProt P08912) | cell-free assay | – | – | Ki | > 10000 nM
C=CCOc1ccc(C(=O)/C=C/c2ccc(OC)cc2)c(OS(=O)(=O)c2ccc(F)cc2)c1I | BCHE | enzyme activity | inhibitor | – | IC50 | 11300 nM
CC(C)[C@@H](CN1CCc2ccccc2C1)NC(=O)c1cccc(-c2cccc(O)c2)c1 | Oprk1 | ligand displacement | – | radioligand | Ki | 810 nM
C=CCOc1ccc(C(=O)/C=C/c2ccc(OC)cc2)c(OS(=O)(=O)c2ccc(OC)cc2)c1I | BCHE | enzyme activity | inhibitor | – | IC50 | 30100 nM
C=CCc1ccc(O)c(-c2cc(CC=C)ccc2O)c1 | BCHE | enzyme activity | inhibitor | Ellman | IC50 | > 100000 nM
CCOC(=O)c1ccc(OC(=O)CCCCCN=C(N)N)cc1 | Plasma kallikrein (KLKB1, Homo sapiens, UniProt P03952) | enzyme activity | inhibitor | – | IC50 | 86.4 nM
CC(C)c1cc2c(c(O)c1O)[C@@]13CCCC(C)(C)[C@@H]1C[C@@H]2OC3=O | BCHE | enzyme activity | inhibitor | – | IC50 | 0.95 nM
COc1c2c(cc3c1-c1c(cc4c(c1OC)OCO4)C[C@H](C)[C@H](C)C3)OCO2 | Cocaine esterase (CES2, Homo sapiens, UniProt O00748) | enzyme activity | inhibitor | fluorescence | IC50 | 1340 nM
C=CCOc1ccc(C(=O)/C=C/c2cccc(F)c2)c(OS(=O)(=O)c2ccc(F)cc2)c1I | BCHE | enzyme activity | inhibitor | – | IC50 | 30200 nM
CC(C)c1cc2c(c(O)c1O)[C@@]1(C(=O)O)CCCC(C)(C)[C@@H]1CC2 | BCHE | enzyme activity | inhibitor | absorbance | Ki | 0.49 nM
COc1cc(/C=C/C(=O)O)ccc1OCc1cn(CC(=O)Nc2ccc(Cl)cc2Cl)nn1 | BCHE | enzyme activity | inhibitor | Ellman | Ki | 1850 nM
CC(C)c1cc2c(c(O)c1O)[C@@]13CCCC(C)(C)[C@@H]1[C@H](OC3=O)[C@H]2O | BCHE | enzyme activity | inhibitor | – | IC50 | 0.75 nM
C=CCOc1ccc(C(=O)/C=C/c2ccc(OC)cc2)c(O)c1I | BCHE | enzyme activity | inhibitor | – | IC50 | 22400 nM
CC(C)[C@H](CN1CCc2ccccc2C1)NC(=O)Cc1c[nH]c2ccccc12 | Oprk1 | ligand displacement | – | radioligand | Ki | 2810 nM
